# Compound activity (PubChem BioAssay)
# BAP1 inh: inhibitors of human BAP1 deubiquitinase. Q92560. recombinant BAP1, Ub-AMC hydrolysis fluorescence kinetic; stronger effect = lower value. calls only at 20 µM. hit rate 0.48% among 72,000;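 active means activity remaining at or below 50% of control, provided the compound also passes the data quality filters; inactive means the rest, including low values that fail the filters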;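 further: 100% = DMSO wells rate and 0% = substrate alone blank rate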
# Target sequence (Q92560 whole entry, looked up): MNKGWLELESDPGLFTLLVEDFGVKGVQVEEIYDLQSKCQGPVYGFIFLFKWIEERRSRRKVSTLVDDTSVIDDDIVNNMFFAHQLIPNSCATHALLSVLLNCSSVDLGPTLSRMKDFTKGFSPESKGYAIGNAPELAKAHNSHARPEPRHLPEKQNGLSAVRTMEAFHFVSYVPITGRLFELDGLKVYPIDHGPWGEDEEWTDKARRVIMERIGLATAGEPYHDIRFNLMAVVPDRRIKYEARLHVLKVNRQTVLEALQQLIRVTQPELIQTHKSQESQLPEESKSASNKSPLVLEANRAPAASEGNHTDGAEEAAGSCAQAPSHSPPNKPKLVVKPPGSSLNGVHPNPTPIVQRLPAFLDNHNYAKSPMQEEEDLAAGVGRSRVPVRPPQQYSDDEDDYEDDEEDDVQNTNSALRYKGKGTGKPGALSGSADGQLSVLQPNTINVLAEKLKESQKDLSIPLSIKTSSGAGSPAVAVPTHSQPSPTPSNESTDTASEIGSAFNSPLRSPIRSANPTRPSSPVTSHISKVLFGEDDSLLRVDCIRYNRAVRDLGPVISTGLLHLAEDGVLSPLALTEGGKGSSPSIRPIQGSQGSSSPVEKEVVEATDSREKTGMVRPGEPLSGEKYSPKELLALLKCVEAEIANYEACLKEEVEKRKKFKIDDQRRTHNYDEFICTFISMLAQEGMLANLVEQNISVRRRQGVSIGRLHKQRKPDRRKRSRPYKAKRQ
# Hsp90 inh: displaces geldanamycin probe from tumor Hsp90; P07900; NCI-N417 lysate Hsp90, Cy3B-geldanamycin FP displacement; inhibition, % at 30 µM; hit rate 0.35% among 64,000; AID 429;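 active means inhibition above 50%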;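 further: 0% = tracer plus lysate wells and 100% = tracer alone without lysate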
# M1 agonist: M1 muscarinic receptor agonism | CHO-M1 cells, Fluo-4 calcium fluorescence, agonist mode; stronger effect = higher value | B-score at 10 µM | hit rate 3% among 64,000;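 active means fluorescence rise, raw or as B-score row- and column-corrected plate score, outside the 99.7% band of its plate's samples, either direction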
# tolC growth inh: blocks growth of E. coli BW25113 tolC mutant. AID 573. OD615. growth inhibition, % at 10 µM (by protocol). hit rate 2.2% among 65,000;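 active means growth inhibition at or above a cutoff equal to the mean over every tested compound plus 3 SD, cut at about 60% in these data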;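 further: growth measured after 20 h incubation at 37 °C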
#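 Assay system: tolC-deleted E. coli BW25113. Medium: kanamycin-containing LB broth (50 µg/mL). Dosing: 10 µM final, single dose. Timing: bacterial growth with compound for 20 h at 37 °C. Detection: A615 absorbance measurement. Read-out basis: growth inhibition in percent.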
# M1 antag: antagonists of rat M1 muscarinic receptor; CHO-M1 cells, Fluo-4 calcium, ACh EC80 antagonist mode; stronger effect = lower value; hit rate 3.4% among 64,000; B-score at 10 µM; AID 628; P08482;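 active means calcium fluorescence response, raw or row-and-column corrected B-score, differing from the plate sample mean either way at a set confidence level, mostly lower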
# Ecoli WT expand: E. coli BW25113 growth inhibition, expanded screen; OD600 absorbance; growth inhibition, % at 100 µM; hit rate 0.15% among 98,000; AID 710;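 active means growth inhibition above about 50% at one test dose, limit read from the data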;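 further: growth measured after 20 h incubation at 37 °C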
# * = called active by the depositor; i = inactive; · = no result shown; + = active, no number. Only some compounds are listed: those with a hit (about 5.1% of all), similar ones and a draw of the others.
SMILES,BAP1 inh,Hsp90 inh,M1 agonist,tolC growth inh,M1 antag,Ecoli WT expand
CCCOc1cccc(C(=O)Nc2cccc(NC(=O)c3ccco3)c2)c1,i,-7.0,5.98*,20.4,-0.259,-6.0
O/N=C1/CCc2nonc2/C1=N/O,i,3.5,0.502,0.3,-0.512,52.0*
COc1ccc(-n2nc3ccc(NC(=O)c4ccc(OC)c(OC)c4)cc3n2)cc1,i,·,·,·,·,·
CCOC(=O)c1cc(C)n(S(=O)(=O)c2ccc(C)cc2)c1C,i,-0.2,0.661,65.6*,-0.0291,13.0
CSCSC1=C(C#N)C(c2ccccc2Cl)C(C(C)=O)=C(C)N1 (stereo not given),i,-2.7,-0.611,63.4*,-0.776,-11.0
CCOC(=O)c1c(C)n(C)c2c1cc(OC(=O)c1ccccc1F)c1ccccc12,i,·,·,·,·,·
COc1cc(NC(=O)c2ccc(C)cc2)c(OC)cc1Cl,i,·,·,·,·,·
COc1cccc2cc(C(=O)Nc3ccc(F)cc3)c(=Nc3sc4c(c3C#N)CCCC4)oc12,i,·,·,·,·,·
Cc1ccc(S(=O)(=O)n2nc(-c3ccco3)nc2SCc2ccccc2)cc1,·,0.0,2.17*,10.8,-1.19,-14.0
CCc1c(C)nc2cc(-c3ccc(OC)c(OC)c3)nn2c1N1CCCC1,·,·,0.273,9.6,-0.461,-12.0
COc1cccc(OCC(=O)N(Cc2nc(-c3ccc(Cl)cc3)no2)C(C)C)c1,i,-3.2,1.06,63.3*,0.574,-5.0
CCCCOC(=O)C1=C(C)NC(=O)NC1c1ccccc1Cl (stereo not given),i,·,·,·,·,·
O=C(CN1C(=O)c2cccc([N+](=O)[O-])c2C1=O)Nc1ccc(Br)cc1,i,·,·,·,·,·
O=C(CSc1cccc[n+]1[O-])c1cc2ccccc2o1,i,-0.5,0.0177,5.4,0.109,97.0*
Cc1ccnc(NS(=O)(=O)c2cc(C(C)(C)C)c(F)c(C(C)(C)C)c2)c1,i,·,·,·,·,·
O=C(CSc1nncs1)NCc1ccc2c(c1)OCO2,i,0.5,-0.569,-7.8,-0.239,·
CCOC(=O)N1CCN(C2OC(=O)c3ccccc32)CC1 (stereo not given),i,-2.7,32.5*,1.7,-2.04*,3.0
N#Cc1nc(Cc2cccc3ccccc23)oc1NCCCN1CCOCC1,i,0.8,-0.176,36.8,-0.598,26.0
Cc1ccc(C(=O)O)cc1N1C(=O)c2ccc([N+](=O)[O-])cc2C1=O,i,·,·,·,·,·
COC(=O)C1=C(C)N(C)C(C)=C(C(=O)OC)C1c1ccc(Cl)c([N+](=O)[O-])c1,i,·,·,·,·,·
COc1ccc(S(=O)(=O)N(Cc2cccs2)C2CCCC2)cc1,i,-2.2,1.38,65.8*,0.183,-2.0
C=CCN1CCc2cc(O)c(O)cc2C(c2ccccc2)C1 (stereo not given),i,56.0*,·,·,·,·
Brc1ccc(C=Nc2nc3ccccc3n2CCN2CCCCC2)cc1,i,·,·,·,·,·
COc1ccccc1OCC(=O)N(Cc1nc(-c2ccc(Cl)cc2)no1)C(C)C,i,-1.0,-0.172,9.8,-0.64,-15.0
Cc1ccc(C)c(C(=O)N(Cc2nc(-c3ccc(Cl)cc3)no2)C(C)C)c1,i,-1.6,1.44,76.8*,-0.00913,-23.0
SMILES,BAP1 inh,Hsp90 inh,M1 agonist,tolC growth inh,M1 antag,Ecoli WT expand
O=C(COc1ccccc1)Nc1cccc(-c2nnc(-c3ccccc3)o2)c1,+,-2.7,-0.21,23.1,-0.565,·
Cc1ccc(C(=O)NNC(=S)NC(=O)COc2ccccc2)cc1,·,·,·,·,·,51.0*
COC(=O)C1CCN(c2nc3ccccc3nc2C(C#N)C(=O)NCCc2ccccc2)CC1 (stereo not given),·,-1.6,25*,5.2,0.106,-13.0
CCOC(=O)c1ccc(N2C(=O)CC(N3CCN(CC=Cc4ccccc4)CC3)C2=O)cc1 (stereo not given),i,·,·,·,·,·
CCOC(=O)NC(=O)CN1C(=O)NC(C)(c2ccccc2)C1=O (stereo not given),i,-4.6,-0.0727,-8.6,2.12*,9.0
COc1ccc(-n2nc3c(c2NC(=O)c2cccc(C)c2)CSC3)cc1,i,·,·,·,·,·
COc1ccc(C2C=C(c3ccc(C)cc3)Nc3ncnn32)cc1 (stereo not given),i,-4.0,33.1*,6.0,-0.444,0.0
CCOc1ccc2cc(C(N)=O)c(=O)oc2c1,i,·,·,·,·,·
N#C/C(=C\c1ccc(O)c(O)c1)C(=O)NCCc1ccccc1,i,83.2*,·,·,·,·
CCC(C)Nc1nc2c(c(=O)n(C)c(=O)n2C)n1Cc1ccc(Cl)cc1 (stereo not given),i,-1.8,-1.17,28.6,-0.875,·
CCCCCCCCCCCCCCC[C@H](O)[C@H](N)CO,+,-1.0,·,·,·,·
O=c1c2c3nc4ccccc4nc3n(CCN3CCOCC3)c2ncn1CCN1CCOCC1,·,-6.3,2.72*,-7.8,-0.00852,·
Cc1cc(NC(=O)CSc2nc(C3CC3)nc3sc4c(c23)CCC(C)C4)no1 (stereo not given),i,-2.4,-0.302,17.2,-0.0134,·
O=C1C(=O)N(CCCBr)c2ccccc21,i,·,·,·,·,·
OCc1nc2ccccc2n1CCCOc1ccc(Br)cc1,i,-5.6,1.17,67.0*,0.0315,9.0
Cc1ccc(S(=O)(=O)N(C)C(=Nc2ccccc2)c2ccccc2)cc1,i,·,·,·,·,·
CC1CCc2nc(NC(=O)CN3CCN(c4ccccc4)CC3)sc2C1 (stereo not given),i,0.2,-0.029,·,-0.0393,-17.0
CCn1cnc2scc(-c3ccccc3)c2c1=O,i,0.9,-1.19,8.7,10.4*,6.0
Cc1nc2c(C(=O)NCCC3=CCCCC3)c[nH]n2c(=O)c1Cl,i,1.9,-0.0696,79.1*,-0.00818,12.0
CCCCOc1ccc(C(=O)Nc2c3c(nn2-c2ccc(C)cc2C)CSC3)cc1,i,·,·,·,·,·
CCOc1ccc2c(c1)C(C)CC(C)(C)N2C(=O)Nc1ccc(Cl)cc1 (stereo not given),i,·,·,·,·,·
COc1ccc(N(C(=O)c2ccn[nH]2)C(C(=O)NC(C)(C)C)c2ccc(F)cc2)cc1 (stereo not given),·,·,·,·,·,8.0
CCC(=O)NC(=S)NNC(=O)c1ccc([N+](=O)[O-])cc1,·,·,·,·,·,28.0
CCc1sc(C(=O)NCc2cc(C)n(C)n2)cc1Br,·,·,-5.11*,16.2,-0.0384,2.0
Cc1cccc(Cn2c(=O)c3c(nc4n3CCCN4Cc3ccccc3)n(C)c2=O)c1,i,-0.1,-0.46,73.7*,-0.0777,-4.0
O=C(O)c1ccc2c(c1)C(=O)N(c1ccc(Sc3ccc([N+](=O)[O-])cc3)cc1)C2=O,i,·,·,·,·,·
COc1ccc(S(=O)(=O)NCc2cccs2)cc1,·,·,·,·,·,13.0
COC(=O)c1ccccc1NC(=O)CSc1nc(O)cc(=O)n1C1CCCC1,i,-4.1,43.8*,12.9,0.686,8.0
O=C(Cc1ccc(Cl)cc1)Nc1ccc(N2CCCCC2)cc1,i,·,·,·,·,·
O=C(COc1ccccc1)Nc1nnc(-c2ccc(Cl)s2)o1,i,0.1,0.933,95.8*,1.07,55.0*
